This is a sample that favours compounds with a hit; in the whole collection about 4.1% have one here.
KCC2 mod – KCC2 cotransporter modulators, thallium flux, primary screen, cell-based, HEK293 KCC2, FluoZin-2 fluorescence, MLSMR; Solute carrier family 12 member 5 (Homo sapiens), Q9H2X9; KCC2 cells, thallium flux FluoZin-2 fluorescence; B-score of Tl+ flux slope (higher = more flux/activation; lower = inhibition) at 10 µM; 190,000 tested, 2.2% active;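 active = thallium flux slope and its plate-corrected score both differing from the plate sample mean at a set confidence after two filtering rounds, in either direction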;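 also: slope of fluorescence scaled to starting intensity during 10 to 20 s after thallium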
Redox H2O2 prof – compounds producing H2O2 with reducing agent – biochemical, NIH compound library profiling, artefact control for MLSCN library redox annotation, primary screen | 200,000 tested, 0.03% active | activation, % at 10 µM | AID 878, 2007 | DTT-dependent redox cycling H2O2, phenol red/HRP absorbance; 100% = 100 µM peroxide control, 0% = buffer;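 active = activation of at least 50% relative to the plate's high and low controls in the primary single-dose screen; inactive = activation below 50%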;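 also: compound incubated with DTT at 0.8 mM final as the reducing agent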
Dynein transport – inhibitors of GR-EGFP nuclear translocation, primary screen, dynein cargo transport inhibitor project, imaging, high-content, 3617.4 mouse cells; test concentration mostly 20 µM; stimulated with dexamethasone, 1 µM; hits give low values; z-score, hits read low; 220,000 tested, 0.47% active; AID 1381, 2008;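 active = plate z-score of nuclear minus cytoplasmic receptor signal below a set negative limit, without overly bright fluorescence or cell loss, cut at about -3.5 in these data, passing the limit was not always enough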;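 also: z-score of nuclear minus cytoplasmic ring GR-EGFP intensity difference per well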
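Also added – dexamethasone, 1.0 µM final · Buffer or medium – tet-free, stripped-serum medium · Schedule – induction 48 h, compound 1 h, agonist 30 min · Detection – formaldehyde fixation, Hoechst nuclear stain, 10x automated fluorescence imaging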
ROMK primary – ROMK potassium channel modulators, primary screen, cell-based, thallium flux, MLSMR library; ATP-sensitive inward rectifier potassium channel 1 (Homo sapiens), P48048; Tet-inducible ROMK, thallium flux fluorescence; actives lie on both sides; B-score at 10 µM; 130,000 tested, 2% active; AID 1918, 2009;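 active = signal ratio slope over the read window, or its plate-corrected B-score, at least 3 SD from the plate mean, either direction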;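 also: B-score of the F/F0 ratio slope over 7 to 12 s after thallium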
Autophagy mod – autophagy modulators in MEF cells, primary screen, imaging, high-content, MEF GFP-LC3 | MEF GFP-LC3 puncta imaging; test concentration mostly 10 µM | calls only at 10 µM (by protocol) | 190,000 tested, 0.98% active | AID 463193, 2010;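 active = percentage of spot-positive cells more than 3 SD above its plate mean, without a fluorescence outlier flag or 80% toxicity; inconclusive = no clear call, values can overlap the other calls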;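 also: spot-positive cell cutoff set from DMSO-treated cells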
ROMK retest – ROMK channel modulator hit retest, confirmation, cell-based, thallium flux, duplicate, resupplied hits; shares compounds with ROMK primary; normalized thallium flux (F/F0 slope) at 10 µM; AID 1917, 2009; fluorescence ratio; hits give low values; 3,000 tested, 54% active;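 active = Flux at 10 µM at least 3 SD below or above vehicle control mean in one or both replicates; inconclusive = no clear call, values can overlap the other calls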
An asterisk follows results filed as active; i = inactive; ? = inconclusive; . = no result shown.

SMILES	KCC2 mod	Redox H2O2 prof	Dynein transport	ROMK primary	Autophagy mod	ROMK retest
Cn1c(CC(=O)Nc2ccc(Cl)c(Cl)c2)nnc1SCC(=O)NCc1ccccc1	0.441	-1.1	0.45	0.0663	i	.
O=S(=O)(/C(=C/c1ccc(C(F)(F)F)cc1)c1nc2ccccc2[nH]1)c1ccccc1	-0.057	-0.4	-2.62	-4.27*	i	0.0514*
CNC(=S)N/N=C(\C)c1ccc(-n2ccnc2)cc1	1.63	0.0	0.712	.	i	.
O=S(=O)(/C=C/c1ccccc1)Nc1cccc(S(=O)(=O)NC2=NCCC2)c1	.	-1.5	-0.185	-0.797	i	.
CCN(CC)CCNC(=O)CNC(=S)N(CCCN1CCOCC1)Cc1cccs1	-0.105	-2.4	-0.0885	0.575	i	.
CCn1cc(CN2CCCC(C(=O)c3ccc(-c4ccccc4)cc3)C2)cn1 (stereo unspecified)	-1.58	-0.4	0.433	-2.28	i	.
c1ccc(-c2c(-c3ccccc3)n(Cc3ccco3)c3ncnc(NCCCn4ccnc4)c23)cc1	.	-0.1	1.67	-3.91*	i	?
CC(C)CCN(C)C1CCN(S(=O)(=O)c2cccc(C(F)(F)F)c2)CC1	-0.188	0.3	-0.38	-2.89*	i	0.0723
CCOc1cc(N2CCOCC2)c(OCC)cc1NC(=O)Cc1cccc(OC)c1	0.0826	2.9	0.68	.	i	.
O=c1c2ccccc2nc(-c2ccccc2)n1Cc1ccco1	-0.198	1.6	-0.526	.	i	.
CN(C)S(=O)(=O)c1ccc(N2CCCC2)c(C(=O)Nc2nc(-c3cc(F)ccc3F)cs2)c1	-2.33	-0.4	0.11	.	i	.
CC1(C)Oc2ccc(C(=O)N3CCCC3)cc2N(CC(=O)NCc2ccccc2)C1=O	0.291	0.1	0.253	0.592	i	.
CN(Cc1ccccc1)C(=O)c1ccccc1Br	.	-0.4	-0.618	-2.83*	i	0.0662*
Cc1ccc(C(=O)Oc2ccc3c(c2)ncn3C)cc1	.	-0.1	-0.276	0.1	i	.
CCOC(=O)Cn1c(=N)n(CCOc2ccc(OC)cc2)c2ccccc21	-0.0934	0.0	-0.587	-2.62*	i	0.0601*
CC1Cc2ccccc2N1C(=O)CSc1nnc(Cc2ccccc2)n1CCc1ccccc1 (stereo unspecified)	-1.26	0.2	-0.213	-3.86*	i	0.0624*
NC(=O)C1CCN(C(=O)c2ccc3c(=O)n(Cc4ccco4)c(SCC(=O)c4ccc(F)cc4)nc3c2)CC1	0.557	0.5	0.494	2.78*	i	0.0917
CCOc1cc(C)c(Cl)cc1S(=O)(=O)NCCOC	1.17	-0.3	-0.312	1.38	i	.
CCOC(=O)c1cnc2ccc(OCC)cc2c1NCc1cccnc1	-2.08	-0.3	0.911	3.68*	i	0.0893
Cc1ccc(NC(=S)NNC(=O)c2ccc(N3CCOCC3)c([N+](=O)[O-])c2)cc1Cl	-2.77	0.5	0.294	1.36	i	.
CC(=O)N1CCc2cc(Br)cc(S(=O)(=O)NCc3ccccn3)c21	.	-0.5	-0.584	-7.42*	i	0.0851
Cc1ccc2c(c1)COc1c3ccc(C(=O)N4CCOCC4)cc3nn1-2	-0.596	.	-0.319	.	.	.
O=C1c2ccccc2C(=O)N1CCCn1c(=O)oc2ccccc21	1.28	1.2	-0.171	0.786*	i	0.0795
COc1ccc(OC)c(-c2cc(-c3cccnc3)nc(N)c2C#N)c1	-0.296	.	1.12	3.46*	.	0.0761
COc1ccc(-c2nc(C=O)cs2)cc1	-0.0262	.	-0.701	.	.	.
SMILES	KCC2 mod	Redox H2O2 prof	Dynein transport	ROMK primary	Autophagy mod	ROMK retest
COc1ccc(N2CCN(C(=O)Cn3cnc4c(cnn4-c4ccccc4)c3=O)CC2)cc1	-0.154	-0.6	1.54	-0.529	i	.
CC(C)(C)c1ccc(NC(=S)NCc2cccnc2)cc1	1.7	.	0.957	-1.48*	.	0.0728
Cc1ccc2c(N)c(C#N)sc2n1	0.508	0.2	-1.34	3.42*	i	0.0809
Cc1c(CCOC(=O)C23CC4CC(CC(C)(C4)C2)C3)sc[n+]1CC(=O)c1ccccc1	0.865	0.1	3.33	-5.88*	i	0.0599*
S=c1nccc(-c2cccs2)[nH]1	2.77	-0.1	-0.0149	-0.26	i	.
CC(C)(C)NC(=O)CN(C(=O)CSc1nnc(COc2ccccc2)o1)c1cccc(F)c1	-2.67	0.8	0.252	-2.66*	i	?
OCCN(CC(O)Cn1ccc2ccccc21)CC(O)Cn1ccc2ccccc21 (stereo unspecified)	.	-1.3	-0.962	-4.79*	i	0.0558*
Cn1c(=O)n(C)c2cc(S(=O)(=O)N3CCOCC3)ccc21	0.277	1.0	-0.938	.	i	.
O=C(NNC(=O)c1c(F)cccc1F)c1ccccc1-n1cccc1	0.0812	-2.1	0.229	0.595	i	.
COc1ccc(C=C2c3ccccc3C(=O)c3ccccc32)c(OC)c1	-1.1	.	-0.605	2.75*	.	0.0933
CC1CCCCN1C(=O)Cn1cnc2cc([N+](=O)[O-])ccc2c1=O (stereo unspecified)	-0.3	-1.7	0.0921	-0.848	i	.
COc1ccc(/C=N/NC(=O)c2cccc(Br)c2)cc1COc1ccccn1	-1.41	.	0.213	.	.	.
COC(=O)CN1C(c2cccc(Cl)c2)=Nc2ccc(Cl)cc2C1c1ccccc1 (stereo unspecified)	-0.199	-0.1	-0.695	.	i	0.0547*
CCc1ccc(-c2cc(C(=O)N/N=C/c3ccco3)[nH]n2)cc1	0.184	-0.2	-0.314	-3.19*	i	0.0628*
O=c1c2c3nc4ccccc4nc3n(Cc3ccccc3)c2ncn1Cc1ccco1	-0.402	2.4	-1.25	.	i	.
CSc1nc(O)c(C(c2cccc([N+](=O)[O-])c2)c2c(O)nc(SC)[nH]c2=O)c(=O)[nH]1	-0.367	0.0	-1.24	-0.77	i	.
COc1cccc(NC(=O)COC(=O)c2nc(Cl)ccc2Cl)c1	-0.452	-1.9	0.501	0.37	i	.
CCCSc1nnc(NC(=O)Nc2ccccc2OC)s1	-0.0197	.	-0.633	.	.	.
Cn1c(/C(C#N)=C/c2ccc(O)cc2)nc2ccccc21	-1.88	.	1.17	.	.	.
Cc1ccc(C)c(OCC(O)CN2CCC(CN3C(=O)c4cccc5cccc(c45)C3=O)CC2)c1 (stereo unspecified)	0.727	-0.5	-0.0649	-4.72*	i	?
CCOC(=O)N1CCN(CC(=O)N2CCC(C(N)=O)CC2)CC1	0.843	6.3	-0.648	0.0794	i	.

Source: PubChem BioAssay
